Calls of active or inactive are those of the source. No cut-off for these calls is given here.
Key:
[1] = molecular target: T1, Nuclear factor erythroid 2-related factor 2 (Homo sapiens) (UniProt Q16236); assay: Activation of Nrf2 in human HepG2-ARE-C8 cells assessed as induction of ARE-mediated luciferase activity at 0.1 uM after 24 hrs by luciferase reporter gene assay relative to control; assay type: cell-based
T1 sequence (whole entry): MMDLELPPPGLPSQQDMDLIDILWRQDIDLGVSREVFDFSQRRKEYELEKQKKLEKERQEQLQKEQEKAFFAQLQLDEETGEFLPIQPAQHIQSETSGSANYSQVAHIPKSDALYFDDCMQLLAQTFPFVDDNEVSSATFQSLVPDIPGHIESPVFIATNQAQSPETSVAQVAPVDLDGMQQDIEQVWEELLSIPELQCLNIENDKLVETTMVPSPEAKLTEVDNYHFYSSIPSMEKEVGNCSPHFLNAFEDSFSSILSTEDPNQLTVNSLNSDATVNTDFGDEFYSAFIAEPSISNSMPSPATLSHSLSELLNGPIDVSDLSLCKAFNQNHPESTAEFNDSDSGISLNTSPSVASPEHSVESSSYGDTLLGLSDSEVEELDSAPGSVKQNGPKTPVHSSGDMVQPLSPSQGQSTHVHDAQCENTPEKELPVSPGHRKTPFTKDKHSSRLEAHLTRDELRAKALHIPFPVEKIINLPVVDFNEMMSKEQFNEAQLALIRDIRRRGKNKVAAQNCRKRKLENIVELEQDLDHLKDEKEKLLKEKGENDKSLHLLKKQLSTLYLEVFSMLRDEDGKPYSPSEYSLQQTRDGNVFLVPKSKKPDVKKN
Outline: (§1)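 HepG2-ARE-C8 cells stably carrying ARE-luciferase, grown in DMEM with 10% FBS at 37 °C and 5% CO2. Seeded at 5 × 10^4 cells/well, left overnight, then given compound diluted from a 10 mM DMSO stock for 24 h. Cells lysed and luciferase read as RLU. Inductivity = (RLUtest − RLUblank)/(RLUcontrol − RLUblank), with DMSO as control. Mean ± SEM of three experiments.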

[2] = molecular target: T1, Nuclear factor erythroid 2-related factor 2 (Homo sapiens); assay: Activation of Nrf2 in human HepG2-ARE-C8 cells assessed as induction of ARE-mediated luciferase activity at 1 uM after 24 hrs by luciferase reporter gene assay relative to control; assay type: cell-based; outline: as §1
[3] = molecular target: T1, Nuclear factor erythroid 2-related factor 2 (Homo sapiens); assay: Activation of Nrf2 in human HepG2-ARE-C8 cells assessed as induction of ARE-mediated luciferase activity at 20 uM after 24 hrs by luciferase reporter gene assay relative to control; assay type: cell-based; outline: as §1
[4] = molecular target: T1, Nuclear factor erythroid 2-related factor 2 (Homo sapiens); assay: Activation of Nrf2 in human HepG2-ARE-C8 cells assessed as induction of ARE-mediated luciferase activity at 80 uM after 24 hrs by luciferase reporter gene assay relative to control; assay type: cell-based; outline: as §1
L02 [5] = assay: Cytotoxicity against human LO2 cells up to 160 uM after 24 hrs by MTT assay; assay type: cell-based; details: l02, 24 h
Outline: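 LO2 cells plated for 12 h, then treated for 24 h with 0, 0.2, 2, 20, 40, 80 or 160 μM compound diluted in medium from a DMSO stock. MTT (5 mg/mL stock) added for 4 h, formazan dissolved in DMSO, A570 read. Viability computed from OD relative to DMSO control and blank. Mean ± SD of three experiments.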

[6] = molecular target: T1, Nuclear factor erythroid 2-related factor 2 (Homo sapiens); assay: Activation of Nrf2 in human LO2 cells cotreated with Nrf2 siRNA assessed as increase in GCLM mRNA expression level at 20 uM by qRT-PCR analysis; assay type: cell-based
Outline: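 LO2 cells plated at 7 × 10^5 per 60 mm dish and transfected with 50 nM Nrf2 siRNA (scrambled siRNA as control). After 24 h, fresh medium was added and cells grown a further 48 h. Then 20 μM compound for 12 h. Nrf2, NQO1, GCLM and HO-1 mRNA measured by qRT-PCR, normalized to GAPDH, as fold over control.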

[7] = molecular target: T1, Nuclear factor erythroid 2-related factor 2 (Homo sapiens); assay: Activation of Nrf2 in human LO2 cells assessed as increase in Nrf2 mRNA expression level by qRT-PCR analysis; assay type: cell-based
Outline: (§2)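 LO2 cells in DMEM with 10% FBS were exposed to 0, 2.5, 5, 10, 20 or 40 μM compound for 12 h. Transcripts measured by qRT-PCR: 40 cycles of 95 °C for 5 s and 60 °C for 30 s. Normalized to GAPDH and expressed as fold over the untreated control. Mean ± SD, n = 3.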

[8] = molecular target: T1, Nuclear factor erythroid 2-related factor 2 (Homo sapiens); assay: Activation of Nrf2 in human LO2 cells assessed as increase in GCLC mRNA expression level by qRT-PCR analysis; assay type: cell-based; outline: as §2
[9] = molecular target: T1, Nuclear factor erythroid 2-related factor 2 (Homo sapiens); assay: Activation of Nrf2 in human LO2 cells assessed as increase in GCLM mRNA expression level by qRT-PCR analysis; assay type: cell-based; outline: as §2
L02 [10] = assay: Hepatoprotective activity against APAP-induced cell injury in human LO2 cells assessed as increase in cell viability pretreated for 24 hrs followed by APAP treatment measured after 24 hrs by MTT assay; assay type: functional, cell-based
Outline: (§3)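 LO2 cells plated for 12 h and pretreated for 24 h with 5, 10 or 20 μM compound. One arm was first transfected with 50 nM Nrf2 siRNA before receiving 20 μM compound. Medium then replaced with medium containing 8 mM APAP for 24 h. Viability by MTT at A570. Mean ± SD of three experiments.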

L02 [11] = assay: Hepatoprotective activity against APAP-induced cell injury in human LO2 cells cotreated with Nrf2 siRNA assessed as cell viability at 20 uM pretreated for 24 hrs followed by APAP treatment measured after 24 hrs by MTT assay; assay type: functional; details: read-out: Activity; outline: as §3
[12] = Lipophilicity, log D of the compound at pH 7.4 by potentiometric titration method; assay type: physicochemical; details: buffer
Outline: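 Intrinsic aqueous solubility and logD at pH 7.4 determined by Avdeef-Bucher potentiometric titration on a pION Gemini Profiler.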

Mus musculus [13] = assay: In vivo activation of Nrf2 in APAP-induced liver injury in C57BL/6 mouse assessed as increase in Nrf2 protein expression level at 10 to 100 mg/kg, ip administered for 7 consecutive days followed by APAP challenge 1 hr post last compound dose and measured after 24 hrs by Western blot analysis; assay type: functional, organism-based
Outline: (§4)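 Female C57BL/6 mice (20–25 g, n = 10/group) received 10, 50 or 100 mg/kg/day ip in saline for 7 days. One hour after the last dose they received APAP 300 mg/kg in saline. Killed 24 h later. Serum ALT/AST by kit. Liver homogenates (pH 7.0 phosphate) used for GSH (A420, μmol/g protein), GST (A412, U/mg protein) and SOD. Liver also analyzed by western blot (β-actin normalized), qRT-PCR (GAPDH normalized) and H&E.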

Mus musculus [14] = assay: In vivo activation of Nrf2 in APAP-induced liver injury in C57BL/6 mouse assessed as increase in GCLM mRNA expression level administered ip for 7 consecutive days followed by APAP challenge 1 hr post last compound dose and measured after 24 hrs by qRT-PCR analysis; assay type: functional, organism-based; outline: as §4
Mus musculus [15] = assay: Hepatoprotective activity against APAP-induced liver injury in C57BL/6 mouse assessed as increase in GSH levels administered ip for 7 consecutive days followed by APAP challenge 1 hr post last compound dose and measured after 24 hrs; assay type: functional, organism-based; outline: as §4
Mus musculus [16] = assay: Hepatoprotective activity against APAP-induced liver injury in C57BL/6 mouse assessed as increase in SOD levels administered ip for 7 consecutive days followed by APAP challenge 1 hr post last compound dose and measured after 24 hrs by NBT assay; assay type: functional, organism-based; outline: as §4

Activity [1]: 3.46
Activity [2]: 16.1
Activity [3]: 24.7
Activity [4]: 59.5
Activity [6]: Active
Activity [7]: Dose-dependent effect
Activity [8]: Dose-dependent effect
Activity [9]: Dose-dependent effect
logD [12]: 3.07
SMILES: Cc1ccc(-c2noc(-c3ccc(F)c(F)c3)n2)cn1
Activity (L02 [5]): <= 7%
Activity (L02 [10]): Dose-dependent effect
viability at 20 µM (L02 [11]): 50%
Activity (Mus musculus [13]): Active
Activity (Mus musculus [14]): Dose-dependent effect
Activity (Mus musculus [15]): Dose-dependent effect
Activity (Mus musculus [16]): Dose-dependent effect

Source: ChEMBL document CHEMBL4265908, “Structure-activity and structure-property relationships of novel Nrf2 activators with a 1,2,4-oxadiazole core and their therapeutic effects on acetaminophen (APAP)-induced acute liver injury” (Eur J Med Chem, 2018)
